# Screening results from PubChem.
# An excerpt weighted towards active compounds, which were near 3% of everything screened.
# KLK7 zymogen act = proKLK7 (human) activation, primary screen; AID 652039; activation, % at 7 µM; purified proKLK7, EDANS-DABCYL substrate fluorescence; 100% is mature enzyme control, 0% vehicle; P49862; hit rate 0.9% among 370,000;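 active = activation above the mean of all tested compounds plus 3 SD, computed per campaign excluding outliers beyond control limits, cut at about 13% in these data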
# PLCg1 inh = PLC-gamma1 (human) inhibition, primary screen. P19174. purified PLC-gamma1, fluorogenic substrate, fluorescence. inhibition, % at 12.2 µM. hit rate 0.84% among 370,000. AID 720700; in the data active = inhibition above about 9.5%
# DDE Tn6 FP inh = inhibitors of Tn6 peptide binding to human fibrin DD(E). P02675. Fibrin DD(E) TRITC-Tn6 fluorescence polarization displacement. inhibition, % at 8.3 µM. hit rate 0.21% among 370,000. AID 720509;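 active = inhibition above a per-campaign cutoff: mean of compounds within control limits plus 3 SD, cut at about 15% in these data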;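 note: 0% = median of all compound wells on the plate and 100% = blocking peptide control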
# CendR NRP1 mod = alters CendR peptide binding to human NRP-1; hit rate 0.85% among 360,000; FAM-RPARPAR peptide binding to NRP-1, fluorescence polarization; inhibition, % at 25 µM;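 active = inhibition or corrected inhibition above about 18%, plus a signal ratio from 0.5 to 1.5, limit read from the data, passing the limit was not always enough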
# Tn7 DDE FP = disrupts Tn7 cyclic peptide binding to fibrin D-Dimer-E complex; inhibition, % at 8.3 µM; hit rate 0.13% among 370,000; FP displacement of FITC-Tn7 peptide from fibrin DD(E); 0% = median of compound wells per plate; P02675;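 active = inhibition above the mean of compounds falling within the control limits plus 3 SD of them, cut at about 14% in these data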;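 note: 0% = plate median of compound wells and 100% = 10 µM Aha-Tn7 peptide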
#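 system = human fibrin DD(E) protein | quantity = DD(E) 2 µM final | medium = Tris/NaCl/CaCl2 buffer, pH 7.8 | also added = labelled Tn7 tracer, 0.1 µM | compound dosing = single point at 8.3 µM | timing = compound with protein 10 min, then 3 h after probe, room temperature | signal = FP measurement | benchmarks = Aha-Tn7 high control | repeats = one replicate per compound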
# PLCb3 inh = inhibitors of human phospholipase C beta3; hit rate 0.18% among 370,000; Purified PLC-beta3, fluorogenic substrate, fluorescence; inhibition, % at 12.2 µM; Q01970; in the data active = inhibition above about 11%;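 note: 0% = median of compound wells on plate and 100% = full blocker control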
# proKLK7 act conf = confirmation of human kallikrein-7 zymogen activators; shares compounds with KLK7 zymogen act; purified proKLK7, EDANS-DABCYL substrate fluorescence; scaled: vehicle 0, mature enzyme 100; activation, % at 7 µM; hit rate 68% among 3,200;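 active = activation, as change over the incubation, above the mean of all tested compounds plus 3 SD, cut at about 13% in these data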
# EDANS-DABCYL int = optically interferes with EDANS-DABCYL signal, flagging KLK7 hits; shares compounds with KLK7 zymogen act; EDANS-DABCYL substrate fluorescence interference, no enzyme, 4 h; solvent 0%, active enzyme control 100%; activation, % at 7 µM; hit rate 80% among 3,200;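 active = activation above the all-compound mean plus 3 SD, ignoring values outside control-based bounds, cut at about 4.8% in these data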;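 note: value is the 4 h activation minus the activation read at time zero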
# K7 EDANS ctr = counter-screen for kallikrein-7 activators: EDANS-DABCYL interference, dose response | shares compounds with KLK7 zymogen act | EDANS-DABCYL peptide fluorescence interference, no enzyme | EC50, µM | hit rate 20% among 250 | AID 720493;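 active = compounds that raise the fluorescence signal in this interference counterscreen, with EC50 at or below 10 µM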;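 note: intact quenched peptide substrate alone read at 355 nm excitation and 520 nm emission; signal is fluorescence gain from T0 to T4 after four hours at room temperature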
# Numbers without * were called inactive; i = inactive; nt = no result shown.
SMILES,KLK7 zymogen act,PLCg1 inh,DDE Tn6 FP inh,CendR NRP1 mod,Tn7 DDE FP,PLCb3 inh,proKLK7 act conf,EDANS-DABCYL int,others
CCOC(=O)C1=C(CSc2nc(-c3ccncc3)ccc2C#N)OC(N)=C(C#N)C1c1ccc(OC)cc1 (stereo unspecified),25.8*,-417.8,-8.9,-78.5,0.6,-479.1,66.9*,65.7*,
CCOC(=O)[C@@]12CCCC3=C1N(CCC3)C(=O)[C@H]2CC(=O)N1CCN(C(=O)c2ccco2)CC1,-0.5,1.4,-1.1,nt,2.8,4.2,nt,nt,
COc1cc(NC(=O)c2ccco2)c(OC)cc1NC(=O)CCC(=O)Nc1cc(C)ccc1C,31.3*,-2.6,-8.4,7.6,-2.2,-8.2,13.7*,-7.4,K7 EDANS ctr=i
COC(=O)c1nc2ccc(N3CCOCC3)cc2c(C)c1C(=O)OC,22.2*,i,9.5,8.0,-3.8,i,1.8,24.6*,
O=C1Nc2ccc(S(=O)(=O)N3CCOCC3)c3cccc1c23,34.5*,i,-3.3,16.7,9.2,i,58.4*,56.6*,
CCc1nn(CC(=O)NCCN2CCN(C)CC2)c(=O)c2cc3c(OC)cccc3n12,34.5*,-393.5,-3.0,5.5,2.6,i,26.7*,33.6*,
CCOC(=O)c1c(SCC(=O)Nc2nccs2)nc(C)c(C)c1C,79.0*,-332.6,-2.9,1.5,-1.8,-339.4,60.7*,57.9*,
CC(=O)c1c(C)nc2nonc2c1N,15.8*,i,-6.3,2.7,-0.8,i,32.8*,37.8*,
Cc1cc(C)c2c(=O)n(CC(=O)Nc3ccc(Cl)cc3)sc2n1,0.1,1.0,-0.2,-4.1,-0.3,-4.9,nt,nt,
CCc1nnc(NC(=O)CSc2nc3c(cc2C#N)CCC3)s1,-6.3,-262.8,6.8,-0.9,-1.4,-303.0,nt,nt,
COCCCNC(=O)C[C@H]1C[C@@]2(C(=O)OC)C(=C[C@H](C(C)C)O[C@@H]2C2CC2)N(Cc2ccco2)C1=O,0.7,-1.2,3.7,nt,0.5,1.2,nt,nt,
CNC(=O)NC(=O)C(C)OC(=O)c1c2c(nc3ccccc13)/C(=C/c1cccs1)CC2 (stereo unspecified),50.1*,i,2.6,-28.4,0.1,i,85.4*,73.2*,
CCOCCCNc1nc2nc3ccc(C)cn3c(=O)c2cc1C(=O)NCC1CCCO1 (stereo unspecified),55.0*,-462.5,3.0,5.9,-3.8,i,16.5*,25.8*,
CCOC(=O)[C@@]12CCCC=C1N(CCc1ccc(Cl)cc1)C(=O)[C@H]2CC(=O)N1CCCCC1,-0.2,8.7,2.8,nt,2.6,-0.8,nt,nt,
O=C(COc1ccccc1)N1CCN(C(=O)c2cccs2)CC1,-0.4,3.2,-6.4,3.5,-2.9,2.9,nt,nt,
Cc1ccc(S(=O)(=O)Nc2ccc3c(c2)CCC3)cc1,-0.7,-0.7,-1.1,3.2,5.2,-2.5,nt,nt,
COc1ccc([C@H]2CC(=O)C=C(c3cc(C(F)(F)F)cc(C(F)(F)F)c3)C2)cc1,0.3,1.1,4.3,0.6,0.8,2.2,nt,nt,
COc1ccc(S[C@]2(C(=O)N(C)C)CC(=O)N(C(=O)/C=C/c3ccccc3)[C@@H]2c2ccc(OC)cc2)cc1,-0.2,3.7,-8.9,nt,-2.4,0.3,nt,nt,
Clc1ccc(-c2cnc3cccnn23)cc1,32.1*,i,-2.3,-8.7,6.8,i,36.6*,21.9*,K7 EDANS ctr=>69.5
COc1ccc(-c2cc(C(=O)NCC3CCCO3)c3cc(C)ccc3n2)cc1 (stereo unspecified),25.5*,i,6.9,4.0,-1.7,i,-40.0,-36.5,
COc1ccc(N(C)C(=S)Nc2ccc3nc(C)c(C)nc3c2)cc1,13.6*,i,-2.7,-8.3,4.7,i,11.8,14.6*,
O=C(Nc1ccc(NC(=O)c2ccco2)c(Cl)c1)c1ccccc1,0.2,-5.0,-1.4,6.4,0.7,3.7,nt,nt,
COc1ccccc1N1CCN(C(CNC(=O)C2CCCCC2)c2cccnc2)CC1 (stereo unspecified),0.3,1.7,-7.8,-9.1,-8.2,2.2,nt,nt,
CCCCNS(=O)(=O)/C=C/c1cc(C)ccc1CNC(=O)OC(C)(C)C,0.5,-1.9,-2.1,nt,-0.1,2.7,nt,nt,
CC(C)C[C@H](NC(C)(C)C(=O)NC1CCCCC1)C(=O)NCC(c1ccccc1)c1ccccc1,nt,0.8,1.2,nt,-4.6,4.5,nt,nt,
SMILES,KLK7 zymogen act,PLCg1 inh,DDE Tn6 FP inh,CendR NRP1 mod,Tn7 DDE FP,PLCb3 inh,proKLK7 act conf,EDANS-DABCYL int,others
CC1(C)Oc2cc3oc(=O)ccc3c3c2C2C1CCC(C)(O3)C2O (stereo unspecified),15.8*,i,-1.1,-6.7,-7.6,i,24.1*,30.5*,
COc1cc(NC(=O)Cn2cnc3c(nc4n3CCCCC4)c2=O)cc(OC)c1OC,0.1,4.6,-3.2,2.5,0.3,-3.8,nt,nt,
CS(=O)(=O)N1CCN(c2ccccc2F)CC1,-0.1,0.4,-3.6,6.9,-1.5,-2.5,nt,nt,
O=C1[C@H](Cc2ccccc2)NCC=CC[C@@H](c2ccc(Cl)cc2)N1Cc1ccccc1,0.1,4.9,-2.8,7.3,-1.9,4.7,nt,nt,
COC(=O)c1ccc(N2C(c3cc(OC)cc(OC)c3)=Cc3ccc(-c4cccnc4)cc3C2CC(=O)C2CC2)cc1 (stereo unspecified),61.7*,i,6.3,3.3,1.9,i,28.5*,-9.7,K7 EDANS ctr=>69.5
O=c1c2ccccc2n(Cc2ccno2)n1[C@@H](Cc1ccccc1)Cn1cc(-c2ccc(-c3ccccc3)cc2)nn1,-7.3,-25.8,-1.5,nt,4.4,-43.8,nt,nt,
O=C(NCc1cccnc1)c1ccc2c(c1)N(Cc1ccccc1)CCS2,-9.0,-295.6,2.5,7.0,6.6,-440.1,nt,nt,
COc1ccc(C2Nc3ccccc3C(=O)N2NS(=O)(=O)c2ccccc2)c(OC)c1 (stereo unspecified),17.8*,-184.0,9.8,3.7,5.4,-261.7,35.1*,31.9*,
CCC/C(=C1/c2ccccc2C(=O)N1c1ccccc1)c1c(C)noc1C,-0.3,0.3,-9.0,nt,-0.9,-4.6,nt,nt,
N#Cc1cccc(NC(=O)OCCN2C(=O)CCC23CCC(c2ccccc2)CC3)c1 (stereo unspecified),-0.3,-1.6,3.6,nt,-9.7,-2.7,nt,nt,
O=C(NCc1ccc(C(=O)NC2CCCC2)cc1)c1cccc(Br)c1,0.9,3.7,1.6,nt,-8.6,2.6,nt,nt,
Cc1cccn2c(=O)c3cc(C(=O)NCCN4CCOCC4)n(C)c3nc12,18.7*,i,-4.5,6.7,-9.4,i,-48.6,-37.9,
CCCc1cc(NCCOCCO)n2c(nc3ccccc32)c1C#N,44.7*,i,0.3,-1.3,9.3,i,42.3*,27.2*,K7 EDANS ctr=>69.5
CC(=O)c1ccc(-c2ccc(C(=O)NCC(c3ccco3)N(C)C)o2)cc1 (stereo unspecified),19.2*,-253.8,6.3,-10.2,-2.3,-398.7,5.5,11.5*,
O=C(NCCc1ccccc1)OCc1cn(-c2cccc(F)c2F)nn1,0.1,1.4,-9.1,nt,6.8,-1.4,nt,nt,
CCNC(=S)NNC(=O)c1cccn(Cc2ccc(Cl)cc2)c1=O,21.7*,-25.2,-1.0,-0.3,0.6,-35.4,32.9*,39.4*,
